Test results as given in publication PMC9464004 (Drug Design, Development and Therapy, 2022).
Read-outs that look alike come from different tables or passages of the source.

Columns and labels:
Chinese healthy subjects [1] = test: 24-hour urinary glucose excretion; format: in vivo, human
Procedure, shortened: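 Randomized, double-blind, placebo-controlled study in healthy Chinese adults given 200 or 400 mg test compound or placebo orally once daily before the first meal for 8 days. Post-dose urine was pooled over 24 h in 0–8 h and 8–24 h fractions on Day 1 and Day 8. Glucose was assayed centrally, with results withheld from investigators, and reported as absolute excretion.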

[2] = cited from earlier work
[3] = format: in vivo, human; conditions: for CL/F: mean ± SD
Procedure, shortened: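 Healthy Chinese adults took 200 or 400 mg test compound once daily for 8 days. Blood was drawn pre/post-dose Day 1, pre-dose Days 2–8 and post-dose Day 8. Parent and main metabolite were measured by validated LC-MS/MS after protein precipitation, with deuterated internal standards. Linear ranges: 2.00–2000 and 10.0–10,000 ng/mL. Noncompartmental analysis used trapezoidal AUC. CL/F came from AUCtau. Below-limit values counted as zero.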

Chinese healthy subjects [4] = format: in vivo, human
Procedure, shortened: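 Safety population comprised all randomized subjects receiving ≥1 double-blind dose (200 or 400 mg daily test compound or placebo, 8 days), analysed by treatment received. TEAEs were counted from first dose to study end and graded by NCI-CTCAE. Vital signs, ECG and local-lab haematology, coagulation, biochemistry, serology, urinalysis and pregnancy tests were monitored. Summaries were descriptive, with no significance testing.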

[5] = system: healthy volunteers in the United States; conditions: achieved at the 300mg dose, study LX4211-1-101; cited from earlier work
SGLT2 = conditions: cited from earlier work
[6] = co-administered with food (high fat/high caloric)
[7] = across sotagliflozin treatment groups
[8] = sotagliflozin 200 mg qd, 8 days, N=9
[9] = sotagliflozin 400 mg qd, 8 days, N=9

In the case of `CCOc1ccc(Cc2cc([C@@H]3O[C@H](SC)[C@@H](O)[C@H](O)[C@H]3O)ccc2Cl)cc1` [Sotagliflozin], the “24-hour UGE” value (Chinese healthy subjects [1]; sotagliflozin 200 mg qd, Day 1, mean (±SD)) is reported as 188.17 (±51.957) mmol, the “24-hour UGE” value (Chinese healthy subjects [1]; sotagliflozin 200 mg qd, Day 8, mean ± SD) is reported as 213.02 (±67.216) mmol and the “24-hour UGE” value (Chinese healthy subjects [1]; sotagliflozin 400 mg qd, Day 1, mean (±SD)) is reported as 250.18 (±38.063) mmol. For the same compound, the “24-hour UGE” value (Chinese healthy subjects [1]; sotagliflozin 400 mg qd, Day 8, mean ± SD) was 263.90 (±56.665) mmol, the “accumulation index at steady state” value ([2]; EMA data, European-American populations) was “about 2” and the “Cmax with food compared to fasted condition” value [2, 6] was ~2.5 fold. The “total exposure with food compared to fasted condition” value [2, 6] was ~1.5 fold, the degree of accumulation ([3]; 200 or 400 mg qd for 8 days) was “less than 2 fold” and the “estimated increase for AUCtau for a 2-fold increase between doses” value ([3]; Day 1, 200 to 400 mg) was 2.02 fold. For the same compound, the “estimated increase for Cmax for a 2-fold increase between doses” value ([3]; Day 1, 200 to 400 mg) was 1.56 fold, the “estimated increase for AUCtau for a 2-fold increase between doses” value ([3]; Day 8, 200 to 400 mg) was 1.70 fold and the “estimated increase for Cmax for a 2-fold increase between doses” value ([3]; Day 8, 200 to 400 mg) was 1.89 fold. It also gave a half-life ([3]; human, plasma, oral, 400 mg, Mean t1/2z, range over 200 and 400 mg dose levels, Day 8) of 20.5 to 22.4 h, a CL/F ([3]; sotagliflozin 200 mg qd, Day 8) of 267 L/h and a CL/F ([3]; sotagliflozin 400 mg qd, Day 8) of 307 L/h. For the same compound, the tolerability (Chinese healthy subjects [4]; 200 mg and 400 mg per day, 8 days) was “well tolerated”, the “PCSAs of QRS interval >110 ms, number of subjects” value (Chinese healthy subjects [4]; 200mg sotagliflozin, none increased from baseline ≥25%) was 2 and the “asymptomatic alanine aminotransferase (ALT) increase” value (Chinese healthy subjects [4]; AE in 1 subject (400 mg group)) was < 2 × upper limit of normal (ULN). The “constipation, number of subjects” value (Chinese healthy subjects [4]; [7]) was 1, the “dizziness, number of subjects” value (Chinese healthy subjects [4]; [7]) was 2 and the “folliculitis, number of subjects” value (Chinese healthy subjects [4]; [7]) was 1. The “TEAE: Blood phosphorus increased” value (Chinese healthy subjects [4]; [8]) was 1 (11.1%) n (%), the “TEAE: Chest discomfort” value (Chinese healthy subjects [4]; [8]) was 1 (11.1%) n (%) and the “TEAE: Dizziness” value (Chinese healthy subjects [4]; [8]) was 1 (11.1%) n (%). For the same compound, the “TEAE: Folliculitis” value (Chinese healthy subjects [4]; [8]) was 1 (11.1%) n (%), the “TEAE: Petechiae” value (Chinese healthy subjects [4]; [8]) was 1 (11.1%) n (%) and the “TEAE: Proteinuria” value (Chinese healthy subjects [4]; [8]) was 1 (11.1%) n (%). For the same compound, the “TEAE: White blood cell count decreased” value (Chinese healthy subjects [4]; [8]) was 1 (11.1%) n (%), the “increased blood ketone body (TEAE value)” value (Chinese healthy subjects [4]; sotagliflozin 400 mg group, 1 subject) was 0.61 mmol/L and the “TEAE: Alanine aminotransferase increased” value (Chinese healthy subjects [4]; [9]) was 1 (11.1%) n (%). The “TEAE: Asthenia” value (Chinese healthy subjects [4]; [9]) was 1 (11.1%) n (%), the “TEAE: Blood ketone body increased” value (Chinese healthy subjects [4]; [9]) was 1 (11.1%) n (%) and the “TEAE: Blood urine present” value (Chinese healthy subjects [4]; [9]) was 1 (11.1%) n (%). The “TEAE: Constipation” value (Chinese healthy subjects [4]; [9]) was 1 (11.1%) n (%), the “TEAE: Dermatitis” value (Chinese healthy subjects [4]; [9]) was 1 (11.1%) n (%) and the “TEAE: Dizziness” value (Chinese healthy subjects [4]; [9]) was 1 (11.1%) n (%). The “TEAE: Haemorrhoidal haemorrhage” value (Chinese healthy subjects [4]; [9]) was 1 (11.1%) n (%), the “TEAE: Headache” value (Chinese healthy subjects [4]; [9]) was 1 (11.1%) n (%) and the “TEAE: Mouth ulceration” value (Chinese healthy subjects [4]; [9]) was 1 (11.1%) n (%). For the same compound, the “TEAEs considered treatment-related by the Investigator” value (Chinese healthy subjects [4]; sotagliflozin groups (200 and 400 mg)) was 44.4%, the “maximum 24 h UGE” value [5] was 44 g and the “selectivity for SGLT2 than that for SGLT1” value (SGLT2) was 20 fold.
